Screening results: PubChem, Broad Institute
miR122 inh = inhibitors of miR-122 in Huh7 cells; Huh7 miR-122 Renilla luciferase sensor, 48 h; neutral wells = 0, positive control = 100; activation (reporter increase), % at 12.5 µM; 340,000 compounds, 0.3% hits; AID 602342;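 active = mean replicate activation score at least 90 and every replicate individually at or above 90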;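 note: higher luciferase means less miR-122 activity so hits act as miR-122 inhibitors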
Cneo AK release = Cryptococcus neoformans lysis via adenylate kinase release; C. neoformans lysis, adenylate kinase release luminescence, 4 h; normalised: neutral wells 0, clomiphene wells 100; lysis activity, % at 15 µM; 360,000 compounds, 0.2% hits;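 active = mean lysis activity across replicates of at least 80%, whatever share of replicates individually reach that level; inactive = mean lysis activity below 80%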
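read-out = cell lysis signal | test system = log-phase Cryptococcus neoformans yeast cells | input = cells at 5 × 10^6 per mL | medium = fresh YPD growth medium | signal = luminescent adenylate kinase detection reagent | timing = 4 h at 37 °C static, read 1 h later | dosing = single dose | controls = Clomiphene as positive lysis control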
INS-1E GSIS act = primary screen for activators of insulin secretion dependent on glucose, INS-1E cells, GLuc reporter luminescence. INS-1E GLuc reporter insulin secretion, 2-3 h. 370,000 compounds, 0.61% hits. activation, % at 16.6 µM. AID 743287;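 active = lowest replicate activation of at least 40%, so every replicate reaches that level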;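 note: 0% = median of neutral control wells and 100% = median of IBMX positive control wells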
Rtt109 HAT inh = C. albicans Rtt109 histone acetyltransferase inhibition | Q5AAJ8 | purified Rtt109/Vps75, ThioGlo CoA-SH fluorescence, 4 h | inhibition, % at 34.9 µM | 330,000 compounds, 0.16% hits;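 active = inhibition of at least 50% in every replicate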
HIV Env fusion = HIV envelope-mediated fusion inhibition. 360,000 compounds, 1.1% hits. HeLa-JRFL Env/CEM21 cell fusion, luciferase. AID 651610. inhibition, % at 12.3 µM;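 active = mean replicate inhibition score of at least 50 and every replicate individually at or above 50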;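 note: 0% = plate neutral controls and 100% = maraviroc near 300 nM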
dFosB act-1 = activators of mouse delta FosB homodimer; AID 493131; activation, % at 25 µM; P13346; purified delta FosB, TAMRA-CDK5 oligo fluorescence polarization; percent of positive-control signal above neutral wells; 340,000 compounds, 0.99% hits;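 active = mean activation above about 17%, with every replicate also reaching it, limit read from the data, passing the limit was not always enough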
Target sequence (P13346 whole entry, looked up): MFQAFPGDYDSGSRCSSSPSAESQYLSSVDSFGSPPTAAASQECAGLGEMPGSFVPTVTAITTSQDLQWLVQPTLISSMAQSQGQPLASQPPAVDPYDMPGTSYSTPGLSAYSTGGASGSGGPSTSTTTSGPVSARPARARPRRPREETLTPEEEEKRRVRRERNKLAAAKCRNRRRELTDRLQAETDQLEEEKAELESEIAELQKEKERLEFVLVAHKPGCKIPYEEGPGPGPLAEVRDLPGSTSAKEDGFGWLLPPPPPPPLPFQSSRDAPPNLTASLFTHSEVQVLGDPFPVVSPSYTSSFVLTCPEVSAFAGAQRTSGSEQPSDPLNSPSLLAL
dFosB act-2 = delta FosB (mouse) homodimer activation; shares compounds with dFosB act-1; purified delta FosB, TAMRA-CDK5 oligo fluorescence polarization; normalised: neutral wells 0, positive control 100; activation, % at 24.9 µM; 2,400 tested, under 10 active;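 active = highest replicate activation at or above 34% and every replicate reaching that threshold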;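 note: higher polarization means more probe DNA bound by delta FosB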
The depositor's hits bear a star; [ ] = remark or other dose. Sampled rows, rich in hits. Any-hit rate of the full collection: about 2.4%.

What do the screens show for `CCn1c(SCC(=O)Nc2ccc(C(C)=O)cc2)nc2c([nH]c3ccccc32)c1=O`?
miR122 inh: 6; Cneo AK release: -1; INS-1E GSIS act: 13; Rtt109 HAT inh: -11; HIV Env fusion: -39; dFosB act-1: 33*; dFosB act-2: 3

What do the screens show for `O=C(N/N=C\c1ccc(CNS(=O)(=O)c2ccccc2)o1)C(=O)Nc1ccc(F)cc1`?
miR122 inh: 0; INS-1E GSIS act: 16; Rtt109 HAT inh: -5; HIV Env fusion: -15; dFosB act-1: 38*; dFosB act-2: 4

How did C[C@H]1CN([C@@H](C)CO)S(=O)(=O)c2ccc(-c3cccc(F)c3)cc2O[C@H]1CN(C)S(=O)(=O)c1ccc(F)cc1 do in these assays?
miR122 inh: 2[16.7 µM]; Cneo AK release: -6; INS-1E GSIS act: -17; HIV Env fusion: 42[16.7 µM]

What do the screens show for `O=C(c1ccc(NC(=S)NCc2ccc(Cl)cc2)cc1)N1CCCCC1`?
miR122 inh: -1; Cneo AK release: -2; INS-1E GSIS act: -3; Rtt109 HAT inh: 1; HIV Env fusion: 8; dFosB act-1: 30*; dFosB act-2: 1

Results for O=C(Cn1ncn2c(cc3ccccc32)c1=O)NCCCc1ccccc1 ?
miR122 inh: 0; Cneo AK release: -2; Rtt109 HAT inh: 2; dFosB act-1: 48*; dFosB act-2: 1

What do the screens show for `O=C(C[C@@H]1CC[C@@H]2[C@H](COC[C@@H](O)CN2C(=O)Nc2cccc(F)c2)O1)NCc1ccccc1Cl`?
miR122 inh: 3[16.7 µM]; Cneo AK release: -4; INS-1E GSIS act: -16

Results for CC=Cc1ccc2n(c1=O)C[C@@H]1[C@@H](CO)[C@H](C(=O)NC3CCC3)N(Cc3ccncc3)[C@H]21 (mixture of isomers) ?
INS-1E GSIS act: 7; HIV Env fusion: -17[16.7 µM]

Results for CC(=O)Nc1ccc(S(=O)(=O)NCC2CCC(C(=O)NCCC3=CCCCC3)CC2)cc1 (configuration not stated) ?
miR122 inh: -6; Cneo AK release: 3; INS-1E GSIS act: -3; Rtt109 HAT inh: 1; dFosB act-1: 63*; dFosB act-2: 5

How did CC(C)C[C@H]1CNC(=S)N1CC1CCCN1C[C@H](CC(C)C)N1C[C@H](Cc2ccc(O)cc2)N(CC2CCCCCC2)C1=S (some centres not stated) do in these assays?
miR122 inh: -6; Cneo AK release: 1; Rtt109 HAT inh: -4; HIV Env fusion: -17; dFosB act-1: 23*; dFosB act-2: 4

Results for CN(C)C(=O)C[C@@H]1CC[C@@H]2[C@H](COc3ccc(NC(=O)c4ccc(F)c(F)c4)cc3C(=O)N2C)O1 ?
miR122 inh: 12[16.7 µM]; Cneo AK release: 1; INS-1E GSIS act: 1; HIV Env fusion: 13[16.7 µM]

Results for Cc1c(C(=O)O)sc2nc(-c3cccs3)cc(C(F)(F)F)c12 ?
miR122 inh: 2; Cneo AK release: 7; INS-1E GSIS act: -6; Rtt109 HAT inh: -7; HIV Env fusion: -8; dFosB act-1: -18

Results for COc1ccc(NC(=O)Nc2ccc3c(c2)CC(=O)N([C@@H](C)CO)C[C@H](C)[C@@H](CN(C)C(=O)NC(C)C)O3)cc1 ?
miR122 inh: 29[16.7 µM]; Cneo AK release: 16; INS-1E GSIS act: 2; HIV Env fusion: 3[16.7 µM]

What do the screens show for `O=C(Nc1cccc([N+](=O)[O-])c1)c1cccc(C(=O)Nc2cccc([N+](=O)[O-])c2)c1`?
Cneo AK release: 6; INS-1E GSIS act: -5; Rtt109 HAT inh: 2; HIV Env fusion: 7; dFosB act-1: 34*; dFosB act-2: -1

Results for Cc1cc([N+](=O)[O-])c(C)cc1-c1ccc(/C=N/NC(=O)Cn2nnnc2N)o1 ?
INS-1E GSIS act: -10; Rtt109 HAT inh: 7; HIV Env fusion: -4; dFosB act-1: 33*; dFosB act-2: 6

Results for C[C@H]1CN([C@@H](C)CO)C(=O)c2cccc(NC(=O)c3ccncc3)c2O[C@H]1CN(C)CC1CCCCC1 ?
miR122 inh: 24[16.7 µM]; Cneo AK release: -11; INS-1E GSIS act: 20; HIV Env fusion: 2[16.7 µM]

How did COc1ccc2c3c([nH]c2c1)[C@H](CO)N(Cc1nccs1)CC31CCN(Cc2nccs2)CC1 do in these assays?
INS-1E GSIS act: -6

What do the screens show for `O=C(Nc1ccc(Cl)c(Cl)c1)c1ccc(Cn2c(=O)[nH]c3ccsc3c2=O)cc1`?
miR122 inh: 2; Cneo AK release: -1; INS-1E GSIS act: 14; Rtt109 HAT inh: -6; HIV Env fusion: 18; dFosB act-1: 22*; dFosB act-2: 2

What do the screens show for `CC(=O)c1cc(F)c(N2CCCCCC2)cc1C`?
miR122 inh: -12; Cneo AK release: 0; Rtt109 HAT inh: -19; HIV Env fusion: -69; dFosB act-1: 2

Results for Cn1c2ccccc2c2cnn(CC(=O)Nc3ccc(F)cc3F)c(=O)c21 ?
miR122 inh: 4; Cneo AK release: 2; INS-1E GSIS act: 2; Rtt109 HAT inh: -8; HIV Env fusion: -30; dFosB act-1: 21*; dFosB act-2: 3

What do the screens show for `CCOC(=O)CC1(C)N(S(=O)(=O)c2ccc(C)cc2)c2ccccc2N1S(=O)(=O)c1ccc(C)cc1`?
HIV Env fusion: 11

What do the screens show for `CCOc1ccc(/C=N/NC(=O)c2nnn(-c3nonc3N)c2COc2ccc(F)cc2)cc1`?
INS-1E GSIS act: 0; Rtt109 HAT inh: 0; HIV Env fusion: 8; dFosB act-1: 40*; dFosB act-2: -1

What do the screens show for `CCOc1cc(/C=C(/C#N)c2nc3ccccc3[nH]2)ccc1Oc1ccc([N+](=O)[O-])cn1`?
miR122 inh: -18; Cneo AK release: -2; INS-1E GSIS act: 12; Rtt109 HAT inh: -4; dFosB act-1: 50*; dFosB act-2: 7

How did COc1ccc2c3c(n(C)c2c1)[C@@H](CO)N(C(C)=O)CC31CN(C(=O)NC(C)C)C1 do in these assays?
INS-1E GSIS act: 22

What do the screens show for `CC1(C)OC(=O)C2=C(C[C@@H](CCc3ccccc3)O[C@@H]2c2ccc(F)cc2)O1`?
INS-1E GSIS act: -35; HIV Env fusion: 2

Results for O=[N+]([O-])c1ccc(Nc2nc(NC3CCCCC3)nc(N3CCCC3)n2)cc1 ?
INS-1E GSIS act: 8; Rtt109 HAT inh: 14; HIV Env fusion: 19; dFosB act-1: 48*; dFosB act-2: 3
